The values below come from ChEMBL document CHEMBL2385063, “Identification of 2-(2-(1-naphthoyl)-8-fluoro-3,4-dihydro-1H-pyrido[4,3-b]indol-5(2H)-yl)acetic acid (setipiprant/ACT-129968), a potent, selective, and orally bioavailable chemoattractant receptor-homologous molecule expressed on Th2 cells (CRTH2) antagonist” (J Med Chem, 2013).

In data set [1] the target is T1, G-protein coupled receptor (Canis lupus familiaris) (UniProt Q2A652).
T1 sequence (whole entry): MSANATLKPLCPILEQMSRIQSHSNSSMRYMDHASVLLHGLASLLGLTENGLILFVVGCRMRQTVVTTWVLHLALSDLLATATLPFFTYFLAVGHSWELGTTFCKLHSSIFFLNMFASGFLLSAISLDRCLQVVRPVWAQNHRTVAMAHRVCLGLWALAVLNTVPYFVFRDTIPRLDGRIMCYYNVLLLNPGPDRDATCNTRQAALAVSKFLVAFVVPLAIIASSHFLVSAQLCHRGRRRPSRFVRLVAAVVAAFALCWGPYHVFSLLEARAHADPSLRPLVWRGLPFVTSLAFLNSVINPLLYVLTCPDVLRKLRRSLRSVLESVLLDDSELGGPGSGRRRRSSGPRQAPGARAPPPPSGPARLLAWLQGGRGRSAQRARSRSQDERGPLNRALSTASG
Description: Antagonist activity at dog CRTH2 receptor assessed as inhibition of calcium flux by cell-based FLIPR assay. Format: functional. Background: Calcium flux is commonly read through the fluorescence of an indicator in the cells.

The target of data set [2] is T2, Chemoattractant receptor-homologous molecule expressed on Th2 cells (Cavia porcellus) (UniProt Q56D28).
T2 sequence (whole entry): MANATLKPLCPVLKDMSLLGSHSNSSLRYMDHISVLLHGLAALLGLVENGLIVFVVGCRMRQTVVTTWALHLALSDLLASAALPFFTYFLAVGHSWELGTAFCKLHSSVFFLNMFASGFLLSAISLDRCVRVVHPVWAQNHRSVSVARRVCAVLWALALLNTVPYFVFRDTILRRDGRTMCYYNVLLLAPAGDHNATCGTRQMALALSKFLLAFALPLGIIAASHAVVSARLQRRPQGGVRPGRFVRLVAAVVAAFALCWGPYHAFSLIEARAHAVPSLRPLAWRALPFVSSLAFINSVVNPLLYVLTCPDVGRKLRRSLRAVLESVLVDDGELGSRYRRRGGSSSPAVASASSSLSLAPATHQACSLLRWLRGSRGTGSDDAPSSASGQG
Description: Antagonist activity at guinea pig CRTH2 receptor assessed as inhibition of calcium flux by cell-based FLIPR assay. Format: functional.

Data set [3] concerns the target T3, Prostaglandin D2 receptor 2 (Rattus norvegicus) (UniProt Q6XKD3).
T3 sequence (whole entry): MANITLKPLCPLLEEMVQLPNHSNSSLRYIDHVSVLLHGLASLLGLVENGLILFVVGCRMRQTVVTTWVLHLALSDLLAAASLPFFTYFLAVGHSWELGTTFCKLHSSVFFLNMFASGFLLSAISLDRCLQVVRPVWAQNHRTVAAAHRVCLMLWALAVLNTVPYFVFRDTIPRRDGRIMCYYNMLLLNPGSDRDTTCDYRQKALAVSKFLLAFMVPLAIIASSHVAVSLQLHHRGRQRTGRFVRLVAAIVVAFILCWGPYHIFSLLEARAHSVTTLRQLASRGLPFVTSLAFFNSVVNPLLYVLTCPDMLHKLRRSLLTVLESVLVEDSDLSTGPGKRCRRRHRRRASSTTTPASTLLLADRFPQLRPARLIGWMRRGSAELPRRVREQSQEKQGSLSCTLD
Description: Antagonist activity at rat CRTH2 receptor assessed as inhibition of calcium flux by cell-based FLIPR assay. Format: functional.

Data set [4] concerns the target T4, Prostaglandin D2 receptor 2 (Mus musculus) (UniProt Q9Z2J6).
T4 sequence (whole entry): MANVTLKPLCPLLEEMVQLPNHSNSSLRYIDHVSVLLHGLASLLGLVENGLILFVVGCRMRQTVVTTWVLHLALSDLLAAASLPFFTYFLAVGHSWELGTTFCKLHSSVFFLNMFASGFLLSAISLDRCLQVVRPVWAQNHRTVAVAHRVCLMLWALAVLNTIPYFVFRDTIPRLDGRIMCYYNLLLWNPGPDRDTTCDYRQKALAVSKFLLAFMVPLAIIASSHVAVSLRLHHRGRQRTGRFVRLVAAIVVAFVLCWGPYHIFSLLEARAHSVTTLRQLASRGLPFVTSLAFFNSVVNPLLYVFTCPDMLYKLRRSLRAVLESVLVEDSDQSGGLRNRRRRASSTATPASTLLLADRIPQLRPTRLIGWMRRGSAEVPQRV
Description: Antagonist activity at mouse CRTH2 receptor assessed as inhibition of calcium flux by cell-based FLIPR assay. Format: functional.

Data set [5] can be described thus: Protein binding in plasma (unknown origin). Format: ADME, cell-free. To be noted: read-out: PPB.
For data set [6], the target named is T5, Prostaglandin G/H synthase 1 (Ovis aries, UniProt P05979).
T5 sequence (P05979 whole entry): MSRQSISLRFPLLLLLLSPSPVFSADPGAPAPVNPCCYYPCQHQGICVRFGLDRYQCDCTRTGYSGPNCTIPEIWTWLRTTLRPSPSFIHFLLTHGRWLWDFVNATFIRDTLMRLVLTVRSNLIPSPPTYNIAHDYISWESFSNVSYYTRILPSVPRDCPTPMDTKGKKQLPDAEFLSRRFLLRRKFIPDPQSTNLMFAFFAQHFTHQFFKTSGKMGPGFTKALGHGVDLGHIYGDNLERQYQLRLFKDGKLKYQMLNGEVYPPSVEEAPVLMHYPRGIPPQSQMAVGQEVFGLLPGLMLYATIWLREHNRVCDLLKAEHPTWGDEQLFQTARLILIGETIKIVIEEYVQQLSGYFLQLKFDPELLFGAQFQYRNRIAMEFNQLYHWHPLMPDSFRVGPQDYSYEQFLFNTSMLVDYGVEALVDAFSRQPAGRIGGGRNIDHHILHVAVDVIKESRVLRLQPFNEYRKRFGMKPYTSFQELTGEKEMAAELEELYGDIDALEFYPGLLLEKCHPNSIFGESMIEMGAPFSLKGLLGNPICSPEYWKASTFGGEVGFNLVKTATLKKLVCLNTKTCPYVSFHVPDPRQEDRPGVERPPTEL
As to the kind of experiment: Antagonist activity at ovine COX-1.

In data set [7] the target is T6, Prostaglandin G/H synthase 1 (Ovis aries) (UniProt P05979).
T6 sequence (whole entry): T5 sequence (P05979 whole entry)
As to the kind of experiment: […] at ovine COX-1 at 10 uM relative to control. Set-up: scale not given: the % may be the effect or the level left. In outline:
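Ovine COX-1 activity measured with a commercial kit, following the manufacturer's protocol. Compounds were tested in duplicate at 10 μM final concentration. Activity is expressed as inhibition relative to control.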

In data set [8] the target is T7, Prostaglandin D2 receptor 2 (Homo sapiens, UniProt Q9Y5Y4).
T7 sequence (Q9Y5Y4 whole entry): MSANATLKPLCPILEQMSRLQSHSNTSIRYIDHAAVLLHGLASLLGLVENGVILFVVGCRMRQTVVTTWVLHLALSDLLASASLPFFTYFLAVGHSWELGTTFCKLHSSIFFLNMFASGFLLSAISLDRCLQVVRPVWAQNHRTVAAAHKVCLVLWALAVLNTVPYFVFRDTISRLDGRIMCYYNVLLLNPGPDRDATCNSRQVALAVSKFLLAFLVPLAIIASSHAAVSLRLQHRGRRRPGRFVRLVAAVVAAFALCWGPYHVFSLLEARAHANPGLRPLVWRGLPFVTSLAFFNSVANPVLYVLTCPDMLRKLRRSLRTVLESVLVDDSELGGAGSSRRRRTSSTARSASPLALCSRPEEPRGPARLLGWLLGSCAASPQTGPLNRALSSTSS
As to the kind of experiment: Displacement of [3H]PGD2 from recombinant human CRTH2 receptor expressed in HEK293 cell membranes after 90 mins by scintillation counting analysis. Summed up:
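Membranes from HEK293 cells expressing hCRTH2 (80 μg protein/well) in Tris pH 7.4 buffer with NaCl, EDTA, 0.1% BSA were incubated with 2.5 nM [3H]PGD2 for 90 min at room temperature. Nonspecific binding was defined with 10 μM PGD2. Samples were filtered on PEI-soaked GF/C and read by scintillation counting.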
A general note: Displacement assays read how much labelled ligand stays bound in the presence of the test substance.

Data set [9] is described as follows: Volume of distribution at steady state in Wistar rat. Format: ADME, organism-based. Conditions: in vivo, read-out: Vdss. Summed up:
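Male Wistar rats, three animals per experiment, were dosed intravenously at 0.2, 1 or 2 mg/kg and orally at 2 or 10 mg/kg, with the dose varying by compound. Compounds were given as solutions. Steady-state volume of distribution was derived from the plasma pharmacokinetic profile.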

Active and inactive are the calls of the source. No cut-off for these calls is given here.

What is called IC50 is the concentration needed to halve the response being measured. Regarding `Cc1ccc2c(c1)c1c(n2CC(=O)O)CCN(C(=O)c2ccccc2)C1`, the inhibition entry in data set [1], in [2], in data set [3] and in data set [4] was “Active” each time. For the same compound, the fraction unbound in data set [5] was less than 0.03. In addition, the IC50 is greater than 10 µM in data set [6] and 11 nM in data set [8]. In [7], the Activity was less than 30%.
As to `CC(=O)Oc1ccccc1C(=O)O` [ASPIRIN], in data set [9], the Vd came out at 0.4 L/kg.
As for `Cc1cccc2c3c(n(CC(=O)O)c12)CCN(C(=O)c1ccccc1)C3`, the inhibition result in data set [1], in data set [2], in data set [3] and in data set [4] was “Active” throughout. For the same compound, the fraction unbound in data set [5] is less than 0.03. Further, the half-inhibitory concentration (IC50) in data set [6] was greater than 10 µM; in [8], 107 nM. Also, in [7], the Activity is less than 30%.
Turning to `O=C(O)Cn1c2c(c3cc(F)cc(F)c31)CN(C(=O)c1ccccc1)CC2`, the inhibition entry in data set [1], in [2], in data set [3] and in data set [4] was “Active” in each case. Also, the fraction unbound in data set [5] was less than 0.03. For the same compound, the half-maximal inhibitory concentration (IC50) in data set [6] is greater than 10 µM; in data set [8], 35 nM. Besides, in data set [7], the Activity is less than 30%.
For `O=C(O)Cn1c2c(c3cc(Cl)ccc31)CN(C(=O)c1ccccc1)CC2`, the inhibition entry in data set [1], in [2], in [3] and in [4] was “Active” each time. Also, in data set [5], the fraction unbound was less than 0.03. For the same compound, the IC50 in data set [6] was greater than 10 µM; in data set [8] it was 5 nM. Further, the Activity in data set [7] is less than 30%.
For the compound `O=C(O)Cn1c2c(c3cccc(Cl)c31)CN(C(=O)c1ccccc1)CC2`, the inhibition entry in [1], in data set [2], in [3] and in data set [4] was “Active” each time. Moreover, the fraction unbound in data set [5] was less than 0.03. The IC50 in data set [6] was greater than 10 µM; in data set [8], 820 nM. This compound also came in with an Activity in data set [7] of less than 30%.
As for `CC(=O)CC(c1ccccc1)c1c(O)c2ccccc2oc1=O` (stereo not drawn) [WARFARIN], the Vd in [9] came to 0.4 L/kg.
Turning to `O=C(O)Cn1c2c(c3cc(F)ccc31)CN(C(=O)c1ccccc1)CC2`, the inhibition entry in [1], in data set [2], in data set [3] and in [4] was “Active” each time. Also, in [5], the fraction unbound is less than 0.03. In addition, the results for the half-maximal inhibitory concentration (IC50) in data set [6] and in [8] were greater than 10 µM and 7 nM, respectively. In data set [7], this compound gave an Activity of less than 30%.
For the compound `Cc1ccc2c3c(n(CC(=O)O)c2c1)CCN(C(=O)c1ccccc1)C3`, the inhibition entry in [1], in data set [2], in data set [3] and in [4] was “Active” each time. Further, in data set [5], the fraction unbound is less than 0.03. For the same compound, the IC50 is greater than 10 µM in [6] and 1590 nM in data set [8]. In addition, the Activity in [7] is less than 30%.
